In PubChem BioAssay AID463186 (The Scripps Research Institute Molecular Screening Center, 2010) one finds fold change data, which are given here for two molecules.

Activity calls are given as the source filed them.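 How the source made its calls: active means mean luminescence fold change over vehicle of at least 10; inactive means the rest.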

For this assay, the target named is G2/mitotic-specific cyclin-B1 (Homo sapiens) (UniProt P14635). The experiment in a line: cyclin B degradation inhibitors, late-stage follow-up, selectivity assay for Wee1 degradation inhibitor project, cell-based, HeLa, luciferase fusion, luminescence, powder samples (AID 463186). The settings on record: HeLa cyclin B-luciferase stability, at 0.1 µM, hits give high values. A digest of the protocol:
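System: HeLa cells transiently expressing cyclin B–luciferase fusion reporter | Doses: Single nominal dose of 100 nM (0.1 µM) per compound | Timing: 48 h transfection, then 20 h compound exposure at 37 °C | Technique: Luminescence of luciferase reporter | Read-out basis: Mean fold-change in luminescence relative to DMSO-treated cells | Repeats: Four replicate wells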

Chain of G2/mitotic-specific cyclin-B1 (Homo sapiens) (P14635 whole entry, looked up, the tested form may be a part): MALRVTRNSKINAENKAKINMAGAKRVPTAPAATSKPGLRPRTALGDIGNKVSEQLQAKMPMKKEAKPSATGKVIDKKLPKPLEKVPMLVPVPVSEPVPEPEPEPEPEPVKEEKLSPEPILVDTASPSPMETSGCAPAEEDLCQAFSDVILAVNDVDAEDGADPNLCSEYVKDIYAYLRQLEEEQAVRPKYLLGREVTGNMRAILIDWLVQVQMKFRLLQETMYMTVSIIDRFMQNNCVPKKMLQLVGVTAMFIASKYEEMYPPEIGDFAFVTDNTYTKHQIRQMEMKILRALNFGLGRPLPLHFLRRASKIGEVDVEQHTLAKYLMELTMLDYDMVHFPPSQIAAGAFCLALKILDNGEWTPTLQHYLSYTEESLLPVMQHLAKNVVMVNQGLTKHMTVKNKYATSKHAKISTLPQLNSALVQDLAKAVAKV

For the molecule `O=[N+]([O-])c1cccc2[nH]c(CNc3nc(N4CCOCC4)nc4c3ncn4-c3ccsc3)nc12`, the fold change was 2.62 (inactive). With `c1ccc2[nH]c(CNc3nc(N4CCOCC4)nc4c3ncn4-c3ccsc3)nc2c1` the figure was 4.15 (inactive).
